pEC50: −log10 of the molar value. Each block holds one compound with its values, some of them ahead of it.
What was measured:
[1] = molecular target: T1, Beta-3 adrenergic receptor (Homo sapiens, UniProt P13945); test: Agonistic activity was assessed by measuring cAMP accumulation in CHO cells expressing human beta-3 adrenergic receptor; assay type: functional, cell-based
Target sequence in this assay (P13945 whole entry): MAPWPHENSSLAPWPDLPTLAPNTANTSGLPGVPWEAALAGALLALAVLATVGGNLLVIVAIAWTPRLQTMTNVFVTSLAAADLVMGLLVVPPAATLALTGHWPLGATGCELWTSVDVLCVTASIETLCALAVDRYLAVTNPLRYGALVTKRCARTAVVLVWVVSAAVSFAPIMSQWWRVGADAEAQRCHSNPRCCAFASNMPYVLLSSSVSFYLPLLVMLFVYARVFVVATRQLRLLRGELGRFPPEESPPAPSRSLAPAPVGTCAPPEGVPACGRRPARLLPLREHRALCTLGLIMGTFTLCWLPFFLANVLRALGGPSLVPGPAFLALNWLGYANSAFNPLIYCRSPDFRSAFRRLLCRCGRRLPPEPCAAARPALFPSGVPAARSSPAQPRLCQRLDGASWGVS

[2] = molecular target: T2, Beta-2 adrenergic receptor (Homo sapiens, UniProt P07550); test: Agonistic activity was assessed by measuring cAMP accumulation in CHO cells expressing human beta-2 adrenergic receptor; assay type: functional, cell-based
T2 sequence (P07550 whole entry): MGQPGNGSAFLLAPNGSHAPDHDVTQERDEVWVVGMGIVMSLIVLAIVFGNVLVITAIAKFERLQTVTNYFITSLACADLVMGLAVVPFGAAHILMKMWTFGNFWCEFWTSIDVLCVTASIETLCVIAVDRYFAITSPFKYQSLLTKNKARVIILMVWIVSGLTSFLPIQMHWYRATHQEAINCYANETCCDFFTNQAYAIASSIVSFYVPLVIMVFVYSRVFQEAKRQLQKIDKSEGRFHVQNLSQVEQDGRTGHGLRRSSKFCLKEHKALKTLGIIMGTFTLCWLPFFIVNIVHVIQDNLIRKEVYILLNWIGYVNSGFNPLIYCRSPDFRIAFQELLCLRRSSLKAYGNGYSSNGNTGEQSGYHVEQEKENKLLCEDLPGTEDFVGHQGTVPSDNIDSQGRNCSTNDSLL

[3] = molecular target: T1, Beta-3 adrenergic receptor; test: Intrinsic activity against human beta-3 adrenergic receptor IA) as a percentage of maximal stimulation with isoproterenol; assay type: functional
Procedure, shortened: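 In CHO cells expressing low-density human β3-AR (13,000 receptors/cell), cAMP accumulation was measured. Intrinsic activity is expressed as a percentage of the maximal stimulation produced by isoproterenol.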
Target sequence in this assay (P13945 whole entry, looked up): as the sequence (P13945 whole entry) above

[4] = molecular target: Beta-1 adrenergic receptor (Homo sapiens, UniProt P08588); test: Agonistic activity was assessed by measuring cAMP accumulation in CHO cells expressing human beta-1 adrenergic receptor; assay type: functional, cell-based
Chain of Beta-1 adrenergic receptor (P08588 whole entry): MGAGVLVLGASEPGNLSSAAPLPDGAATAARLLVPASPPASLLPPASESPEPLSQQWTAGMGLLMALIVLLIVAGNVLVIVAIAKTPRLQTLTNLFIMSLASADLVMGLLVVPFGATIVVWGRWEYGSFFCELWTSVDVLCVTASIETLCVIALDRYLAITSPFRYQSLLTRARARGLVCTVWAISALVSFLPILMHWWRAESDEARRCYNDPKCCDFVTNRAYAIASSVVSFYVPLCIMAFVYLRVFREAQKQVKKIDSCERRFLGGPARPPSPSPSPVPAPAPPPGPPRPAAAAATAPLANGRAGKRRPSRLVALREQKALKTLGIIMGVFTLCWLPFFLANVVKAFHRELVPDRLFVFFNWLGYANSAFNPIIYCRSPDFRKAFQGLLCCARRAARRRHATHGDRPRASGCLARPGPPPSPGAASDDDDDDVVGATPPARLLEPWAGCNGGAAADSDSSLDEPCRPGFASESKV

[5] = system: Caco-2; test: Permeability of compounds was determined in Caco-2 cell monolayer permeability assay; (high); assay type: functional, cell-based; conditions: Homo sapiens
[6] = system: Caco-2; test: Permeability of compounds was determined in Caco-2 cell monolayer permeability assay; (moderate); assay type: functional, cell-based; conditions: Homo sapiens
[7] = molecular target: T2, Beta-2 adrenergic receptor; test: Effective concentration against human beta-2 adrenergic receptor; assay type: functional

Structure (SMILES): CC/C=C/CNc1cccc([C@@H](O)CN[C@H](C)Cc2c[nH]c3c(OS(C)(=O)=O)cccc23)c1
pEC50 [1]: 8.05
pEC50 [2]: 7.96
IA50 [3]: 101%

Structure (SMILES): C/C=C/CNc1cccc([C@@H](O)CN[C@H](C)Cc2c[nH]c3c(OS(C)(=O)=O)cccc23)c1
pEC50 [1]: 8.92
pEC50 [2]: 8.00
IA50 [3]: 102%
pEC50 [4]: 6.77

pEC50 [1]: 8.54
IA50 [3]: 107%
Structure (SMILES): C[C@H](Cc1c[nH]c2c(OS(C)(=O)=O)cccc12)NC[C@H](O)c1cccc(NCc2ccc3ccccc3c2)c1

pEC50 [1]: 7.49
IA50 [3]: 60%
Structure (SMILES): C[C@H](Cc1c[nH]c2c(OS(C)(=O)=O)cccc12)NC[C@H](O)c1cccc(OS(=O)(=O)c2ccccc2)c1
Permeability (Papp* 10E6 cm/s) [5]: 7

Structure (SMILES): C[C@H](Cc1c[nH]c2c(OS(C)(=O)=O)cccc12)NC[C@H](O)c1cccc(NCc2ccccc2)c1
pEC50 [1]: 7.96
pEC50 [2]: 7.80
Permeability (Papp* 10E6 cm/s) [5]: 9
IA50 [3]: 87%

Structure (SMILES): C[C@H](Cc1c[nH]c2c(OS(C)(=O)=O)cccc12)NC[C@H](O)c1cccc(OCc2ccccc2)c1
pEC50 [1]: 7.82
pEC50 [2]: 7.34
Permeability (Papp* 10E6 cm/s) [5]: 6.7
IA50 [3]: 90%

Structure (SMILES): CC(C)=CCNc1cccc([C@@H](O)CN[C@H](C)Cc2c[nH]c3c(OS(C)(=O)=O)cccc23)c1
pEC50 [1]: 7.44
pEC50 [2]: 7.44
IA50 [3]: 79%
pEC50 [4]: 6.80

Structure (SMILES): C=C(C)CNc1cccc([C@@H](O)CN[C@H](C)Cc2c[nH]c3c(OS(C)(=O)=O)cccc23)c1
pEC50 [1]: 7.77
pEC50 [2]: 8.82
IA50 [3]: 114%

pEC50 [1]: 7.00
IA50 [3]: 54%
Structure (SMILES): C[C@H](Cc1c[nH]c2c(OS(C)(=O)=O)cccc12)NC[C@H](O)c1cccc(CS(=O)(=O)c2ccccc2)c1
Permeability (Papp* 10E6 cm/s) [6]: 0.9

pEC50 [1]: 7.28
IA50 [3]: 38%
Structure (SMILES): C[C@H](Cc1c[nH]c2c(OS(C)(=O)=O)cccc12)NC[C@H](O)c1cccc(N(C)S(=O)(=O)c2ccccc2)c1
Permeability (Papp* 10E6 cm/s) [5]: 4.7

Structure (SMILES): C=CCNc1cccc([C@@H](O)CN[C@H](C)Cc2c[nH]c3c(OS(C)(=O)=O)cccc23)c1
pEC50 [1]: 8.49
pEC50 [2]: 8.66
IA50 [3]: 110%

Structure (SMILES): C#CCNc1cccc([C@@H](O)CN[C@H](C)Cc2c[nH]c3c(OS(C)(=O)=O)cccc23)c1
pEC50 [1]: 8.00
pEC50 [2]: 8.02
IA50 [3]: 102%
pEC50 [4]: 7.35

Structure (SMILES): CC#CCNc1cccc([C@@H](O)CN[C@H](C)Cc2c[nH]c3c(OS(C)(=O)=O)cccc23)c1
pEC50 [1]: 8.19
pEC50 [2]: 7.74
IA50 [3]: 90%

Structure (SMILES): C[C@H](Cc1c[nH]c2c(OS(C)(=O)=O)cccc12)NC[C@H](O)c1cccc(NC(=O)c2ccccc2)c1
pEC50 [1]: 6.80
pEC50 [2]: 7.16
IA50 [3]: 96%
pEC50 [4]: 6.92
Permeability (Papp* 10E6 cm/s) [6]: 0.9

Structure (SMILES): C[C@H](Cc1c[nH]c2c(OS(C)(=O)=O)cccc12)NC[C@H](O)c1cccc(NC/C=C/c2ccccc2)c1
pEC50 [1]: 9.00
pEC50 [2]: 7.89
IA50 [3]: 97%

Structure (SMILES): C[C@H](Cc1c[nH]c2c(OS(C)(=O)=O)cccc12)NC[C@H](O)c1cccc(NS(=O)(=O)c2ccccc2)c1
pEC50 [1]: 9.27
IA50 [3]: 90%
pEC50 [4]: 7.89
pEC50 [7]: 7.72

Source: ChEMBL document CHEMBL1144318, “Tryptamine-based human beta3-adrenergic receptor agonists. Part 3: improved oral bioavailability via modification of the sulfonamide moiety” (Bioorg Med Chem Lett, 2005)
